Our source for the Activity values is ChEMBL document CHEMBL5029182, “Discovery of aryl aminothiazole γ-secretase modulators with novel effects on amyloid β-peptide production” (Bioorg Med Chem Lett, 2021).

Common to all, as to format: cell-based
Assay [1] concerns the target T1, Gamma-secretase (Homo sapiens) (UniProt Q96BI3+Q9NZ42+Q8WW43+P49768+Q92542+P49810). Nature of the assay: Modulation of gamma secretase in HEK293 cells expressing APP-C99 assessed as increase in Abeta38 levels at 5 uM incubated for 2 hrs by sandwich ELISA. The procedure, abridged: (§1)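 HEK293 cells stably expressing C99 with signal sequence, grown in 24-well plates. Single compound concentration 5 μM as initial screen. Aβ37, Aβ38, Aβ40 and Aβ42 secreted into medium each quantified by a specific two-antibody sandwich ELISA. Levels compared with DMSO vehicle alone.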
Background: In an ELISA, binding on a coated surface is turned into a signal by an enzyme label.

The target in assay [2] is T1, Gamma-secretase (Homo sapiens). Nature of the assay: Modulation of gamma secretase in HEK293 cells expressing APP-C99 assessed as decrease in Abeta42 levels at 5 uM incubated for 2 hrs by sandwich ELISA. The essentials:
as §1

For assay [3] the target is unchanged. The experiment in a line: Modulation of gamma secretase in HEK293 cells expressing APP-C99 assessed as increase in Abeta37 levels at 5 uM incubated for 2 hrs by sandwich ELISA. The procedure, abridged: as §1
The target is the same in assay [4]. The experiment in a line: Modulation of gamma secretase in HEK293 cells expressing APP-C99 assessed as decrease in Abeta40 levels at 5 uM incubated for 2 hrs by sandwich ELISA. The procedure, abridged:
as §1

Assay [5] shares this target. Nature of the assay: Modulation of gamma secretase in HEK293 cells expressing APP-C99 assessed as decrease in Abeta40 levels incubated for 2 hrs by sandwich ELISA. The essentials:
(§2)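 HEK293 cells transiently transfected with C99 (APP C-terminal fragment carrying a signal sequence for membrane insertion) and treated over a concentration range. Secreted Aβ37, Aβ38, Aβ40 and Aβ42 in medium each detected by a specific two-antibody sandwich ELISA. Levels expressed relative to DMSO vehicle alone.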

The target is the same in assay [6]. Nature of the assay: Modulation of gamma secretase in HEK293 cells expressing APP-C99 assessed as decrease in Abeta42 levels incubated for 2 hrs by sandwich ELISA. The procedure, abridged: as §2
Assay [7] has the same target. Nature of the assay: Modulation of gamma secretase in HEK293 cells expressing APP-C99 assessed as increase in Abeta38 levels incubated for 2 hrs by sandwich ELISA. The note with it: filed as modulator. The essentials: as §2
For assay [8] the target is unchanged. Nature of the assay: Modulation of gamma secretase in HEK293 cells expressing APP-C99 assessed as increase in Abeta37 levels incubated for 2 hrs by sandwich ELISA. The note with it: filed as modulator. The essentials: as §2
Assay [9] shares this target. Nature of the assay: Modulation of gamma secretase in HEK293 cells expressing APP-C99 assessed as effect on amyloid beta peptide levels at up to 10 uM incubated for 2 hrs by sandwich ELISA. The note with it: dose microM <=10, time 2.0 hrs. The procedure, abridged: (§3)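 Concentration-response in HEK293 cells stably expressing C99 (APP C-terminal 99 residues with signal sequence), up to a maximum of 10 μM. Secreted Aβ37, Aβ38, Aβ40 and Aβ42 in medium each measured by a specific sandwich ELISA. Total secreted Aβ also determined by ELISA. Levels compared against DMSO vehicle alone.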

The target is the same in assay [10]. The experiment in a line: Modulation of gamma secretase in HEK293 cells expressing APP-C99 assessed as decrease in Abeta42 levels at up to 10 uM incubated for 2 hrs by sandwich ELISA. The note with it: dose microM <=10, time 2.0 hrs. The procedure, abridged: as §3
Assay [11] shares this target. The experiment in a line: Modulation of gamma secretase in HEK293 cells expressing APP-C99 assessed as increase in Abeta38 levels at up to 10 uM incubated for 2 hrs by sandwich ELISA. The note with it: dose microM <=10, time 2.0 hrs. The procedure, abridged:
as §3

For assay [12] the target is unchanged. The experiment in a line: Modulation of gamma secretase in HEK293 cells expressing APP-C99 assessed as increase in Abeta37 levels at up to 10 uM incubated for 2 hrs by sandwich ELISA. The note with it: filed as modulator, dose microM <=10, time 2.0 hrs. The essentials: as §3
The target is the same in assay [13]. The experiment in a line: Modulation of gamma secretase in HEK293 cells expressing APP-C99 assessed as decrease in Abeta40 levels at up to 10 uM incubated for 2 hrs by sandwich ELISA. The note with it: dose microM <=10, time 2.0 hrs. The essentials:
as §3

Molecules are shown by their SMILES. Activity calls are given as the source filed them. The rule behind the calls is not given here.

Take `Cc1cn(-c2ccc(-c3csc(Nc4ccc(Cl)cc4Cl)n3)cc2F)cn1`: the outcome in assay [1] (filed as modulator) and in [3] (filed as modulator) was Active. Also, the outcome in [2] and in [4] was inactive.
On to `Cc1cn(-c2ccc(-c3csc(Nc4cc(Cl)c(Cl)cc4Cl)n3)cc2F)cn1`, for which the outcome in assay [1], in [2], in [3] and in assay [4] was inactive.
Consider `Cc1cn(-c2ccc(-c3csc(Nc4cc(F)ccc4C)n3)cc2F)cn1`, for which the result in assay [5] and in assay [6] was inactive. The Activity result in assay [7] and in assay [8] was “Dose-Dependent Effect” throughout.
`Cc1cn(-c2ccc(-c3csc(Nc4c(F)cc(F)cc4F)n3)cc2F)cn1`: the result in assay [1] (filed as modulator), in assay [2] (filed as modulator), in assay [3] (filed as modulator) and in assay [4] (filed as modulator) was Active.
Take `Cc1cn(-c2ccc(-c3csc(Nc4cccc(F)c4F)n3)cc2F)cn1`: the result in [1], in [2], in [3] and in assay [4] was inactive.
On to `Cc1ccc(F)c(Nc2nc(-c3ccc(-n4cnc(C)c4)c(F)c3)cs2)c1`, for which the outcome in [5] and in assay [6] was inactive. The Activity entry in assay [7] and in assay [8] was “Dose-Dependent Effect” throughout.
In the case of `Cc1cn(-c2ccc(-c3csc(Nc4ccccc4)n3)cc2F)cn1`, the result in assay [9] was inactive.
Consider `Cc1cn(-c2ccc(-c3csc(Nc4cc(F)ccc4F)n3)cc2F)cn1`, for which the result in [1], in assay [2], in [3] and in assay [4] was inactive.
In the case of `Cc1cn(-c2ccc(-c3csc(NCc4ccccc4)n3)cc2F)cn1`, the outcome in assay [9] (filed as modulator) was Active.
Regarding `Cc1cn(-c2ccc(-c3csc(Nc4ccc(F)cc4F)n3)cc2F)cn1`, the outcome in [1] (filed as modulator) and in [3] (filed as modulator) was Active. Further, the result in [2] and in assay [4] was inactive.
With `CCc1cc(Nc2nc(-c3ccc(-n4cnc(C)c4)c(F)c3)cs2)c(F)cc1C`, the outcome in [2] (filed as modulator) and in assay [4] (filed as modulator) was Active.
In the case of `Cc1cn(-c2ccc(-c3csc(Nc4ccc([N+](=O)[O-])cc4)n3)cc2F)cn1`, in assay [9] (filed as modulator), the outcome was Active.
In the case of `Cc1cn(-c2ccc(-c3csc(Nc4cc(F)c(F)cc4F)n3)cc2F)cn1`, the result in assay [10], in assay [11] and in [13] was inactive. The result in [12] was Active.
Take `Cc1cn(-c2ccc(-c3csc(Nc4cccc(F)c4)n3)cc2F)cn1`: the outcome in assay [1] (filed as modulator) and in assay [3] (filed as modulator) was Active. For the same compound, the result in assay [2] and in assay [4] was inactive.
`Cc1cn(-c2ccc(-c3csc(Nc4cc(C)c(F)cc4C)n3)cc2F)cn1`: the result in assay [1] (filed as modulator) and in assay [3] (filed as modulator) was Active. The outcome in [2] and in assay [4] was inactive.
For `Cc1ccc(Nc2nc(-c3ccc(-n4cnc(C)c4)c(F)c3)cs2)c(C)c1`, in assay [9], the outcome was inactive.
`Cc1cn(-c2ccc(-c3csc(Nc4ccc(F)cc4)n3)cc2F)cn1`: the outcome in [1] (filed as modulator) and in assay [3] (filed as modulator) was Active. Also, the outcome in assay [2] and in assay [4] was inactive.
Take `Cc1cn(-c2ccc(-c3csc(NC4C5CC6CC(C5)CC4C6)n3)cc2F)cn1` (stereo unspecified): in [9] (filed as modulator), the outcome was Active.
As to `Cc1cn(-c2ccc(-c3csc(Nc4ccccc4F)n3)cc2F)cn1`, the result in assay [1] (filed as modulator) and in assay [3] (filed as modulator) was Active. For the same compound, the outcome in [2] and in assay [4] was inactive.
As to `Cc1cn(-c2ccc(-c3csc(Nc4cc(F)c(C)cc4C)n3)cc2F)cn1`, the outcome in assay [1], in assay [2], in [3] and in assay [4] was inactive.
In the case of `Cc1ccc(Nc2nc(-c3ccc(-n4cnc(C)c4)c(F)c3)cs2)c(F)c1`, the outcome in [5] and in assay [6] was inactive. Further, the Activity entry in [7] and in [8] was “Dose-Dependent Effect” each time.
As to `Cc1cn(-c2ccc(-c3csc(Nc4ccc(F)cc4C)n3)cc2F)cn1`, the outcome in assay [5] and in assay [6] was inactive. Moreover, the Activity entry in [7] and in assay [8] was “Dose-Dependent Effect” each time.
In the case of `Cc1cn(-c2ccc(-c3csc(Nc4cc(Br)c(Br)cc4Br)n3)cc2F)cn1`, the result in [1] (filed as modulator) and in [3] (filed as modulator) was Active. Moreover, the result in assay [2] and in assay [4] was inactive.
As to `Cc1cn(-c2ccc(-c3csc(NC4CCCCC4)n3)cc2F)cn1`, in assay [9] (filed as modulator), the outcome was Active.
Turning to `Cc1cn(-c2ccc(-c3csc(Nc4c(F)cccc4F)n3)cc2F)cn1`, the outcome in assay [1], in assay [2], in assay [3] and in assay [4] was inactive.
On to `CCc1cc(Nc2nc(-c3ccc(-n4cnc(C)c4)c(F)c3)cs2)c(C)cc1C`, for which the result in [9] (filed as modulator) was Active.
Consider `Cc1cn(-c2ccc(-c3csc(Nc4cc(C)c(C)cc4F)n3)cc2F)cn1`, for which the result in assay [1] (filed as modulator) and in assay [3] (filed as modulator) was Active. Besides, the outcome in [2] and in [4] was inactive.
As for `Cc1cn(-c2ccc(-c3csc(Nc4ccc(F)c(F)c4)n3)cc2F)cn1`, the outcome in assay [1], in assay [2], in [3] and in assay [4] was inactive.
Consider `Cc1cn(-c2ccc(-c3csc(Nc4cc(C)c(C)cc4C)n3)cc2F)cn1`, for which the result in assay [9] (filed as modulator) was Active.
`Cc1cn(-c2ccc(-c3csc(Nc4ccc(O)cc4)n3)cc2F)cn1`: in assay [9] (filed as modulator), the result was Active.
